Laboratory results taken from ChEMBL document CHEMBL1177719 (J Med Chem, 2010).
Calls of active or inactive are those of the source. The rule behind the calls is not given here.

Legend:
RAW264.7 = experiment: Inhibition of LPS-induced COX2 expression in mouse RAW264.7 cells at 34 uM treated 15 mins before LPS challenge measured after 18 hrs by immunoblotting; format: functional, cell-based
In short: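 RAW 264.7 cells pretreated with samples 15 min, then LPS 1 μg/mL for 18 h. Lysates (30 μg protein) run on 8% SDS-PAGE, transferred to PVDF, probed with primary and HRP secondary antibodies, ECL detection. β-actin internal control; band density quantified relative to the LPS-only control; duplicate experiment.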

MCF7 = experiment: Cytotoxicity against human MCF7 cells assessed as cell survival at 20 ug/ml after 72 hrs by sulforhodamine B method; format: functional; details: MCF7, 72 h, read-out: Activity
In short: (§1)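 Sulforhodamine B assay. KB or MCF7 cells plated with samples and held 72 h at 37 °C, 5% CO₂. Fixed 1 h in 10% trichloroacetic acid, stained with 0.4% SRB in 1% acetic acid, dye taken up in 10 mM Tris.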

KB = experiment: Cytotoxicity against human KB cells assessed as cell survival at 20 ug/ml after 72 hrs by sulforhodamine B method; format: functional; details: read-out: Activity; in short: as §1
[1] = target: T1, Nitric oxide synthase, inducible (Mus musculus) (UniProt P29477); experiment: Inhibition of iNOS-mediated nitric oxide production in LPS-stimulated mouse RAW 264.7 cells at 34 uM pretreated 30 mins before LPS challenge measured after 20 hrs by Griess reaction method relative to control; format: cell-based
T1 sequence (whole entry): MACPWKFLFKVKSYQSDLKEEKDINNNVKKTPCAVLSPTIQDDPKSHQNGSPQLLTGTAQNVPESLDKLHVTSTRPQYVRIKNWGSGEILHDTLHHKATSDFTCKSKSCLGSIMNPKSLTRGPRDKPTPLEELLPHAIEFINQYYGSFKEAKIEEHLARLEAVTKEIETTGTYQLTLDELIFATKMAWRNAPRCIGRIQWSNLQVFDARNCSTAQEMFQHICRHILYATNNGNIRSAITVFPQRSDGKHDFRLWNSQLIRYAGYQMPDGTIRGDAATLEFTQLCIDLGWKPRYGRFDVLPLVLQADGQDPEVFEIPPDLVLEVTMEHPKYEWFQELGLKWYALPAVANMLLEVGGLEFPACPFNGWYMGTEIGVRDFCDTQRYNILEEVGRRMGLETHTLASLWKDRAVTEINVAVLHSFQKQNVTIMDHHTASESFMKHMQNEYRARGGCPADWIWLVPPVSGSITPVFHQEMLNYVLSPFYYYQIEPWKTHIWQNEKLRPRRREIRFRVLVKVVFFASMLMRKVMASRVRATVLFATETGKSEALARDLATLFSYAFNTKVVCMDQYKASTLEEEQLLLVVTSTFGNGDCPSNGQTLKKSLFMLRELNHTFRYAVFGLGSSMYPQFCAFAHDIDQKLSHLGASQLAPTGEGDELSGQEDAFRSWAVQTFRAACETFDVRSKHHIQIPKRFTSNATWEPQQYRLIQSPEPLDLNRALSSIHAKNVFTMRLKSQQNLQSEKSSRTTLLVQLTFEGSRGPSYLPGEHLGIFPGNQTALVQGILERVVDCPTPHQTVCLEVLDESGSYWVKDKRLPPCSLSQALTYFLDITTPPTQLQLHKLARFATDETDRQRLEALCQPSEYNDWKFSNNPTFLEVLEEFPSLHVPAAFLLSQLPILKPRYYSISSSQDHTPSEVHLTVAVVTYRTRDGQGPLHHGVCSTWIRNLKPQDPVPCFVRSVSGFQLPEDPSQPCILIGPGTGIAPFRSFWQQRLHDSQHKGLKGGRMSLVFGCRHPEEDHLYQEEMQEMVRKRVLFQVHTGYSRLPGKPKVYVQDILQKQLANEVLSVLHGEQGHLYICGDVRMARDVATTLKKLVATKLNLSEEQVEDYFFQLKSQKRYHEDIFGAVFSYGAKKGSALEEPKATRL

HEK293 = experiment: Inhibition of TNF-alpha-induced NF-kappaB activity expressed in HEK293 cells at 34 uM after 48 hrs by luciferase reporter gene assay relative to control; format: cell-based
In short: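 Stably transfected 293 cells carrying an NFκB response element–luciferase reporter, exposed to TNFα plus compound for 48 h, then assayed for luciferase. Activity expressed as % of TNFα-treated control. IC₅₀ from five serial dilutions, mean of two experiments.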

Aromatase = target: T2, Aromatase (Homo sapiens, UniProt P11511); details: read-out: INH
T2 sequence (P11511 whole entry): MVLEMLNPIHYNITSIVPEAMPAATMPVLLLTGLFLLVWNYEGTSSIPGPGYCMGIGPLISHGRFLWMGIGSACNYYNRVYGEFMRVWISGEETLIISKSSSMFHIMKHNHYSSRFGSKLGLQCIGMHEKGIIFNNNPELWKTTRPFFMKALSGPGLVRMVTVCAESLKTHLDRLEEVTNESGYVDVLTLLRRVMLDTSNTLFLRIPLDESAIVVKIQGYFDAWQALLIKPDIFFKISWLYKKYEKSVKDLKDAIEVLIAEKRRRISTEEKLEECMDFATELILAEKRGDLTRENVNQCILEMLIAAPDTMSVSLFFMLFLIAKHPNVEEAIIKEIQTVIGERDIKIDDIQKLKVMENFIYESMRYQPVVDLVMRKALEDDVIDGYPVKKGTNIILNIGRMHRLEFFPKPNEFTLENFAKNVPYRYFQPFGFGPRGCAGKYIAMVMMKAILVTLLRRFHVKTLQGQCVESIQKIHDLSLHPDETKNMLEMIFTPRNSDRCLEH

Row | Structure (SMILES) | inhibition (RAW264.7) | viability at 20 µg/mL (MCF7) | viability at 20 µg/mL (KB) | inhibition [1] | inhibition (HEK293) | inhibition at 34 µM (Aromatase)
1 | O=S(=O)([O-])Oc1cc(O)cc(/C=C/c2ccc(O)cc2)c1.[K+] | inactive | 51.7% | 70.3% | 41% | 33% | 28.2%
2 | O=S(=O)([O-])Oc1ccc(/C=C/c2cc(OS(=O)(=O)[O-])cc(OS(=O)(=O)[O-])c2)cc1.[K+].[K+].[K+] | inactive | 107% | 78.1% | 24.8% | 36.7% | 28.5%
3 | O=S(=O)([O-])Oc1ccc(/C=C/c2cc(O)cc(O)c2)cc1.[K+] | inactive | 103% | 108% | 56.8% | 64% | 30.4%
4 | O=S(=O)([O-])Oc1cc(/C=C/c2ccc(O)cc2)cc(OS(=O)(=O)[O-])c1.[K+].[K+] | inactive | 97.2% | 84.2% | 4.8% | 42.5% | 20.5%
